Source: ChEMBL document CHEMBL5120823, “Feature-Based Molecular Networking Discovery of Bromopyrrole Alkaloids from the Marine Sponge Agelas dispar” (J Nat Prod, 2022)
In brackets after ≈: the same amount, converted by molar mass.

Assays:
[1] = system: Escherichia coli; assay: Antibacterial activity against Escherichia coli ATCC 25922 incubated for 24 hrs by broth microdilution method; type: functional
Summary of the method: (§1)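 CLSI-based broth microdilution. Pure bacterial suspensions were set to 0.5 McFarland (about (1−2) × 10^8 CFU/mL) and diluted to a final inoculum of about 5 × 10^5 CFU/mL. Compounds were tested in 2-fold dilutions from 100 to 0.78 μM and incubated at 35 °C for 24 h. MIC was read as the lowest concentration with no growth visible to the unaided eye.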

[2] = system: Escherichia coli; assay: Antibacterial activity against ESBL-producing Escherichia coli ATCC 35218 incubated for 24 hrs by broth microdilution method; type: functional; summary of the method: as §1
[3] = system: Klebsiella pneumoniae; assay: Antibacterial activity against Klebsiella pneumoniae ATCC 700603 incubated for 24 hrs by broth microdilution method; type: functional; summary of the method: as §1
[4] = system: Klebsiella pneumoniae; assay: Antibacterial activity against carbapenem-resistant Klebsiella pneumoniae id-146/19 incubated for 24 hrs by broth microdilution method; type: functional
Summary of the method: (§2)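 CLSI-based broth microdilution. Pure bacterial suspensions adjusted to 0.5 McFarland (about (1−2) × 10^8 CFU/mL), then diluted to a final inoculum of about 5 × 10^5 CFU/mL (5 × 10^4 CFU/well). Compounds were tested in 2-fold dilutions from 100 to 0.78 μM. Plates incubated 24 h at 35 °C. MIC was the lowest concentration with complete growth inhibition by unaided eye, reported in μM.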

[5] = system: Acinetobacter baumannii; assay: Antibacterial activity against Acinetobacter baumannii ATCC 19606 incubated for 24 hrs by broth microdilution method; type: functional; summary of the method: as §1
[6] = system: Acinetobacter baumannii; assay: Antibacterial activity against carbapenem-resistant Acinetobacter baumannii id-261/16 incubated for 24 hrs by broth microdilution method; type: functional; summary of the method: as §2
[7] = system: Pseudomonas aeruginosa; assay: Antibacterial activity against Pseudomonas aeruginosa ATCC 27853 incubated for 24 hrs by broth microdilution method; type: functional; summary of the method: as §1
[8] = system: Pseudomonas aeruginosa; assay: Antibacterial activity against carbapenem-resistant Pseudomonas aeruginosa S-6065/06 incubated for 24 hrs by broth microdilution method; type: functional; summary of the method: as §2
[9] = system: Enterococcus faecalis; assay: Antibacterial activity against Enterococcus faecalis ATCC 29212 incubated for 24 hrs by broth microdilution method; type: functional; summary of the method: as §1
[10] = system: Enterococcus faecalis; assay: Antibacterial activity against vancomycin resistant Enterococcus faecalis ATCC 51299 incubated for 24 hrs by broth microdilution method; type: functional; summary of the method: as §2
[11] = system: Staphylococcus aureus; assay: Antibacterial activity against Staphylococcus aureus ATCC 25923 incubated for 24 hrs by broth microdilution method; type: functional; summary of the method: as §2
[12] = system: Staphylococcus aureus; assay: Antibacterial activity against oxacillin-resistant Staphylococcus aureus ATCC 33591 incubated for 24 hrs by broth microdilution method; type: functional; summary of the method: as §2
[13] = Hemolytic activity against BALB/c mouse erythrocyte at 100 uM measured after 2 hrs relative to control; type: toxicity, cell-based; conditions: erythrocytes, read-out: Activity
Summary of the method: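 BALB/c mouse erythrocytes, as a 3% suspension in 1× PBS, were exposed to compound at 100 to 6.25 μM for 2 h at 24 °C. Hemolysis was read as supernatant optical density at 570 nm. Distilled water gave maximum hemolysis, and untreated erythrocytes served as the negative control.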

[14] = system: OVCAR3 (Homo sapiens); assay: Cytotoxicity against human OVCAR3 cells assessed as inhibition of cell viability at 50 uM incubated for 72 hrs by MTT assay relative to control

Nc1nc([C@@H]2c3nc(N)[nH]c3C[C@H](CNC(=O)c3cc(Br)c(Br)[nH]3)[C@H]2CNC(=O)c2cc(Br)c(Br)[nH]2)c[nH]1
MIC [1]: 12.5 µM (≈ 9.73 µg/mL) | MIC [2]: 12.5 µM (≈ 9.73 µg/mL) | MIC [3]: 12.5 µM (≈ 9.73 µg/mL) | MIC [4]: 25 µM (≈ 19.5 µg/mL) | MIC [5]: 100 µM (≈ 77.8 µg/mL) | MIC [6]: 100 µM (≈ 77.8 µg/mL) | MIC [7]: 25 µM (≈ 19.5 µg/mL) | MIC [8]: 25 µM (≈ 19.5 µg/mL) | MIC [9]: 6.2 µM (≈ 4.82 µg/mL) | MIC [10]: 6.2 µM (≈ 4.82 µg/mL) | MIC [11]: 6.2 µM (≈ 4.82 µg/mL) | MIC [12]: 6.2 µM (≈ 4.82 µg/mL) | hemolysis at 2 h, 100 µM [13]: 0.7%

Nc1nc([C@@H]2c3[nH]c(N)nc3C[C@H](CNC(=O)c3cc(Br)c[nH]3)[C@H]2CNC(=O)c2cc(Br)c(Br)[nH]2)c[nH]1 [BROMOAGELIFERIN]
MIC [1]: 12.5 µM (≈ 8.74 µg/mL) | MIC [2]: 25 µM (≈ 17.5 µg/mL) | MIC [3]: > 100 µM | MIC [4]: > 100 µM | MIC [5]: > 100 µM | MIC [6]: 100 µM (≈ 69.9 µg/mL) | MIC [7]: 12.5 µM (≈ 8.74 µg/mL) | MIC [8]: 50 µM (≈ 35 µg/mL) | MIC [9]: > 100 µM | MIC [10]: > 100 µM | MIC [11]: 12.5 µM (≈ 8.74 µg/mL) | MIC [12]: 12.5 µM (≈ 8.74 µg/mL) | hemolysis at 2 h, 100 µM [13]: 1.5%

Nc1nc([C@@H]2c3[nH]c(N)nc3C[C@H](CNC(=O)c3cc(Br)c[nH]3)[C@H]2CNC(=O)c2cc(Br)c[nH]2)c[nH]1
MIC [1]: 100 µM (≈ 62 µg/mL) | MIC [2]: 100 µM (≈ 62 µg/mL) | MIC [3]: > 100 µM | MIC [4]: > 100 µM | MIC [5]: > 100 µM | MIC [6]: > 100 µM | MIC [7]: 50 µM (≈ 31 µg/mL) | MIC [8]: > 100 µM | MIC [9]: > 100 µM | MIC [10]: > 100 µM | MIC [11]: > 100 µM | MIC [12]: > 100 µM | hemolysis at 2 h, 100 µM [13]: 2.3% | Activity [14]: 50%
